Measurements from ChEMBL document CHEMBL1125326, “Potent gonadotropin releasing hormone antagonists with low histamine-releasing activity” (J Med Chem, 1992).
In brackets after ≈: the same amount, converted by molar mass.

Experiments:
[1] = organism: Rattus norvegicus; assay: Evaluated for the release of histamine in rats (based on 10 animals per dose group); assay type: functional, organism-based
[2] = system: Rattus norvegicus; assay: Evaluated for the anti-ovulatory activity (rats were injected subcutaneously at noon on proestrus); assay type: functional
In short: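 Female rats with at least two consecutive normal 4-day cycles, confirmed by vaginal lavage cytology, were dosed once s.c. at noon on proestrus in 50% propylene glycol/0.9% saline. On the morning of expected estrus, the oviducts were examined for ovulated eggs, which were counted. The effective dose came from % females ovulating plotted against log dose, usually with ≥3 dose groups (10 rats per group total).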

Structure (SMILES) | EC50 [1] | ED50 [2]
CC(=O)N[C@H](Cc1ccc2ccccc2c1)C(=O)N[C@H](Cc1ccc(Cl)cc1)C(=O)N[C@H](Cc1cccnc1)C(=O)N[C@@H](CO)C(=O)N[C@@H](CCCN=C(N)N)C(=O)N[C@H](CCC(=O)N[C@@H](C)C(=O)N[C@@H](C)C(=O)O)C(=O)N[C@@H](CC(C)C)C(=O)N[C@@H](CCCN=C(N)N)C(=O)N1CCC[C@H]1C(=O)N[C@H](C)C(N)=O | 1.6 mg/L (≈ 1.04 µM) | <1.5 µg
CC(=O)N[C@H](Cc1ccc2ccccc2c1)C(=O)N[C@H](Cc1ccc(Cl)cc1)C(=O)N[C@H](Cc1c[nH]c2ccccc12)C(=O)N[C@@H](CO)C(=O)N[C@@H](Cc1ccc(O)cc1)C(=O)N[C@H](Cc1c[nH]c2ccccc12)C(=O)N[C@@H](CC(C)C)C(=O)N[C@@H](CCCCN=C(NCC(F)(F)F)NCC(F)(F)F)C(=O)N1CCC[C@H]1C(=O)N[C@H](C)C(N)=O [listing 1 of 2 here] | > 100 mg/L | –
CC(=O)N[C@H](Cc1ccc2ccccc2c1)C(=O)N[C@H](Cc1ccc(Cl)cc1)C(=O)N[C@H](Cc1c[nH]c2ccccc12)C(=O)N[C@@H](CO)C(=O)N[C@@H](Cc1ccc(O)cc1)C(=O)N[C@H](Cc1c[nH]c2ccccc12)C(=O)N[C@@H](CC(C)C)C(=O)N[C@@H](CCCCN=C(NCC(F)(F)F)NCC(F)(F)F)C(=O)N1CCC[C@H]1C(=O)N[C@H](C)C(N)=O [listing 2 of 2 here] | – | >2 µg
CC(=O)N[C@H](Cc1ccc2ccccc2c1)C(=O)N[C@H](Cc1ccc(Cl)cc1)C(=O)N[C@H](Cc1c[nH]c2ccccc12)C(=O)N[C@@H](CO)C(=O)N[C@@H](CCCN=C(N)N)C(=O)N[C@H](Cc1c[nH]c2ccccc12)C(=O)N[C@@H](CC(C)C)C(=O)N[C@@H](CCCCN=C(NCC(F)(F)F)NCC(F)(F)F)C(=O)N1CCC[C@H]1C(=O)N[C@H](C)C(N)=O [listing 1 of 2 here] | 0.56 mg/L (≈ 0.335 µM) | –
CC(=O)N[C@H](Cc1ccc2ccccc2c1)C(=O)N[C@H](Cc1ccc(Cl)cc1)C(=O)N[C@H](Cc1c[nH]c2ccccc12)C(=O)N[C@@H](CO)C(=O)N[C@@H](CCCN=C(N)N)C(=O)N[C@H](Cc1c[nH]c2ccccc12)C(=O)N[C@@H](CC(C)C)C(=O)N[C@@H](CCCCN=C(NCC(F)(F)F)NCC(F)(F)F)C(=O)N1CCC[C@H]1C(=O)N[C@H](C)C(N)=O [listing 2 of 2 here] | – | >2 µg
CC(=O)N[C@H](Cc1ccc2ccccc2c1)C(=O)N[C@H](Cc1ccc(Cl)cc1)C(=O)N[C@H](Cc1c[nH]c2ccccc12)C(=O)N[C@@H](CO)C(=O)N[C@@H](Cc1ccc(O)cc1)C(=O)N[C@H](Cc1c[nH]c2ccccc12)C(=O)N[C@@H](CC(C)C)C(=O)N[C@@H](CCCCNC1=NCCCN1)C(=O)N1CCC[C@H]1C(=O)N[C@H](C)C(N)=O [listing 1 of 2 here] | 8.5 mg/L (≈ 5.48 µM) | –
CC(=O)N[C@H](Cc1ccc2ccccc2c1)C(=O)N[C@H](Cc1ccc(Cl)cc1)C(=O)N[C@H](Cc1c[nH]c2ccccc12)C(=O)N[C@@H](CO)C(=O)N[C@@H](Cc1ccc(O)cc1)C(=O)N[C@H](Cc1c[nH]c2ccccc12)C(=O)N[C@@H](CC(C)C)C(=O)N[C@@H](CCCCNC1=NCCCN1)C(=O)N1CCC[C@H]1C(=O)N[C@H](C)C(N)=O [listing 2 of 2 here] | – | >1 µg
CC/N=C(/NCC)NCCCC[C@@H](NC(=O)[C@H](Cc1ccc(O)cc1)NC(=O)[C@H](CO)NC(=O)[C@@H](Cc1cccnc1)NC(=O)[C@@H](Cc1ccc(F)cc1)NC(=O)[C@@H](Cc1ccc2ccccc2c1)NC(C)=O)C(=O)N[C@@H](CC(C)C)C(=O)N[C@@H](CCCCN/C(=N/CC)NCC)C(=O)N1CCC[C@H]1C(=O)N[C@H](C)C(N)=O [listing 1 of 2 here] | 8 mg/L (≈ 5.15 µM) | –
CC/N=C(/NCC)NCCCC[C@@H](NC(=O)[C@H](Cc1ccc(O)cc1)NC(=O)[C@H](CO)NC(=O)[C@@H](Cc1cccnc1)NC(=O)[C@@H](Cc1ccc(F)cc1)NC(=O)[C@@H](Cc1ccc2ccccc2c1)NC(C)=O)C(=O)N[C@@H](CC(C)C)C(=O)N[C@@H](CCCCN/C(=N/CC)NCC)C(=O)N1CCC[C@H]1C(=O)N[C@H](C)C(N)=O [listing 2 of 2 here] | – | 1 µg
CC/N=C(\NCC)NCCCC[C@H](NC(=O)[C@H](CC(C)C)NC(=O)[C@@H](CCCCN=C(NCC(F)(F)F)NCC(F)(F)F)NC(=O)[C@H](Cc1ccc(O)cc1)NC(=O)[C@H](CO)NC(=O)[C@@H](Cc1cccnc1)NC(=O)[C@@H](Cc1ccc(F)cc1)NC(=O)[C@@H](Cc1ccc2ccccc2c1)NC(C)=O)C(=O)N1CCC[C@H]1C(=O)N[C@H](C)C(N)=O | 9.3 mg/L (≈ 5.6 µM) | –
CCCC/N=C(\N)NCCCC[C@H](NC(=O)[C@H](CO)NC(=O)[C@@H](Cc1cccnc1)NC(=O)[C@@H](Cc1ccc(Cl)cc1)NC(=O)[C@@H](Cc1ccc2ccccc2c1)NC(C)=O)C(=O)N[C@H](Cc1cccnc1)C(=O)N[C@@H](CC(C)C)C(=O)N[C@@H](CCCCN/C(N)=N/CCCC)C(=O)N1CCC[C@H]1C(=O)N[C@H](C)C(N)=O [listing 1 of 2 here] | 9.3 mg/L (≈ 5.98 µM) | –
CCCC/N=C(\N)NCCCC[C@H](NC(=O)[C@H](CO)NC(=O)[C@@H](Cc1cccnc1)NC(=O)[C@@H](Cc1ccc(Cl)cc1)NC(=O)[C@@H](Cc1ccc2ccccc2c1)NC(C)=O)C(=O)N[C@H](Cc1cccnc1)C(=O)N[C@@H](CC(C)C)C(=O)N[C@@H](CCCCN/C(N)=N/CCCC)C(=O)N1CCC[C@H]1C(=O)N[C@H](C)C(N)=O [listing 2 of 2 here] | – | 1.5 µg
CCCC/N=C(\N)NCCCC[C@H](NC(=O)[C@H](CC(C)C)NC(=O)[C@@H](Cc1c[nH]c2ccccc12)NC(=O)[C@H](Cc1ccc(O)cc1)NC(=O)[C@H](CO)NC(=O)[C@@H](Cc1c[nH]c2ccccc12)NC(=O)[C@@H](Cc1ccc(Cl)cc1)NC(=O)[C@@H](Cc1ccc2ccccc2c1)NC(C)=O)C(=O)N1CCC[C@H]1C(=O)N[C@H](C)C(N)=O | 1.6 mg/L (≈ 1.02 µM) | ~1.3 µg
CCCC/N=C(\N)NCCCC[C@H](NC(=O)[C@H](CC(C)C)NC(=O)[C@@H](CCCCN/C(N)=N/CCCC)NC(=O)[C@H](Cc1ccc(O)cc1)NC(=O)[C@H](CO)NC(=O)[C@@H](Cc1cccnc1)NC(=O)[C@@H](Cc1ccc(Cl)cc1)NC(=O)[C@@H](Cc1ccc2ccccc2c1)NC(C)=O)C(=O)N1CCC[C@H]1C(=O)N[C@H](C)C(N)=O | 0.64 mg/L (≈ 0.408 µM) | ~0.9 µg
CC/N=C(\NCC)NCCCC[C@H](NC(=O)[C@H](CO)NC(=O)[C@@H](Cc1cccnc1)NC(=O)[C@@H](Cc1ccc(F)cc1)NC(=O)[C@@H](Cc1ccc2ccccc2c1)NC(C)=O)C(=O)N[C@H](Cc1cccnc1)C(=O)N[C@@H](CC(C)C)C(=O)N[C@@H](CCCCN/C(=N/CC)NCC)C(=O)N1CCC[C@H]1C(=O)N[C@H](C)C(N)=O | 26.2 mg/L (≈ 17 µM) | –
CC/N=C(/NCC)NCCCC[C@@H](NC(=O)[C@H](Cc1ccc(O)cc1)NC(=O)[C@H](CO)NC(=O)[C@@H](Cc1c[nH]c2ccccc12)NC(=O)[C@@H](Cc1ccc(Cl)cc1)NC(=O)[C@@H](Cc1ccc2ccccc2c1)NC(C)=O)C(=O)N[C@@H](CC(C)C)C(=O)N[C@@H](CCCCN/C(=N/CC)NCC)C(=O)N1CCC[C@H]1C(=O)N[C@H](C)C(N)=O [listing 1 of 2 here] | 0.1 mg/L (≈ 0.0622 µM) | –
CC/N=C(/NCC)NCCCC[C@@H](NC(=O)[C@H](Cc1ccc(O)cc1)NC(=O)[C@H](CO)NC(=O)[C@@H](Cc1c[nH]c2ccccc12)NC(=O)[C@@H](Cc1ccc(Cl)cc1)NC(=O)[C@@H](Cc1ccc2ccccc2c1)NC(C)=O)C(=O)N[C@@H](CC(C)C)C(=O)N[C@@H](CCCCN/C(=N/CC)NCC)C(=O)N1CCC[C@H]1C(=O)N[C@H](C)C(N)=O [listing 2 of 2 here] | – | 0.5 µg
CC(=O)N[C@H](Cc1ccc2ccccc2c1)C(=O)N[C@H](Cc1ccc(Cl)cc1)C(=O)N[C@H](Cc1c[nH]c2ccccc12)C(=O)N[C@@H](CO)C(=O)N[C@@H](Cc1ccc(O)cc1)C(=O)N[C@H](CCCCNC1=NCCCN1)C(=O)N[C@@H](CC(C)C)C(=O)N[C@@H](CCCCNC1=NCCCN1)C(=O)N1CCC[C@H]1C(=O)N[C@H](C)C(N)=O [listing 1 of 2 here] | 2.5 mg/L (≈ 1.59 µM) | –
CC(=O)N[C@H](Cc1ccc2ccccc2c1)C(=O)N[C@H](Cc1ccc(Cl)cc1)C(=O)N[C@H](Cc1c[nH]c2ccccc12)C(=O)N[C@@H](CO)C(=O)N[C@@H](Cc1ccc(O)cc1)C(=O)N[C@H](CCCCNC1=NCCCN1)C(=O)N[C@@H](CC(C)C)C(=O)N[C@@H](CCCCNC1=NCCCN1)C(=O)N1CCC[C@H]1C(=O)N[C@H](C)C(N)=O [listing 2 of 2 here] | – | 0.7 µg
CC/N=C(/NCC)NCCCC[C@@H](NC(=O)[C@H](Cc1ccc(O)cc1)NC(=O)[C@H](CO)NC(=O)[C@@H](Cc1cccnc1)NC(=O)[C@@H](Cc1ccc(Cl)cc1)NC(=O)[C@@H](Cc1ccc2ccccc2c1)NC(C)=O)C(=O)N[C@@H](CC(C)C)C(=O)N[C@@H](CCCCN/C(=N/CC)NCC)C(=O)N1CCC[C@H]1C(=O)N[C@H](C)C(N)=O [listing 1 of 2 here] | 13 mg/L (≈ 8.28 µM) | –
CC/N=C(/NCC)NCCCC[C@@H](NC(=O)[C@H](Cc1ccc(O)cc1)NC(=O)[C@H](CO)NC(=O)[C@@H](Cc1cccnc1)NC(=O)[C@@H](Cc1ccc(Cl)cc1)NC(=O)[C@@H](Cc1ccc2ccccc2c1)NC(C)=O)C(=O)N[C@@H](CC(C)C)C(=O)N[C@@H](CCCCN/C(=N/CC)NCC)C(=O)N1CCC[C@H]1C(=O)N[C@H](C)C(N)=O [listing 2 of 2 here] | – | 0.285 µg
CC(=O)N[C@H](Cc1ccc2ccccc2c1)C(=O)N[C@H](Cc1ccc(Cl)cc1)C(=O)N[C@H](Cc1cccnc1)C(=O)N[C@@H](CO)C(=O)N[C@@H](CCCN=C(N)N)C(=O)N[C@H](Cc1cccnc1)C(=O)N[C@@H](CC(C)C)C(=O)N[C@@H](CCCCN=C(NCC(F)(F)F)NCC(F)(F)F)C(=O)N1CCC[C@H]1C(=O)N[C@H](C)C(N)=O | 0.95 mg/L (≈ 0.596 µM) | 0.595 µg
CC(=O)N[C@H](Cc1ccc2ccccc2c1)C(=O)N[C@H](Cc1ccc(Cl)cc1)C(=O)N[C@H](Cc1cccnc1)C(=O)N[C@@H](CO)C(=O)N[C@@H](CCCCN=C(NCC(F)(F)F)NCC(F)(F)F)C(=O)N[C@H](Cc1ccc(O)cc1)C(=O)N[C@@H](CC(C)C)C(=O)N[C@@H](CCCCN=C(NCC(F)(F)F)NCC(F)(F)F)C(=O)N1CCC[C@H]1C(=O)N[C@H](C)C(N)=O | 53 mg/L (≈ 29.7 µM) | 1.15 µg
CCCC/N=C(\N)NCCCC[C@H](NC(=O)[C@H](CC(C)C)NC(=O)[C@@H](Cc1cccnc1)NC(=O)[C@H](Cc1ccc(O)cc1)NC(=O)[C@H](CO)NC(=O)[C@@H](Cc1cccnc1)NC(=O)[C@@H](Cc1ccc(Cl)cc1)NC(=O)[C@@H](Cc1ccc2ccccc2c1)NC(C)=O)C(=O)N1CCC[C@H]1C(=O)N[C@H](C)C(N)=O | 15.7 mg/L (≈ 10.5 µM) | 1.2 µg
